≈ marks a conversion by molar mass, not a printed value.
Experiments:
Type in all cases: functional
Pichia kudriavzevii = experiment: Antifungal activity against Candida krusei Berkout KCCM 11655 after 1 day by two fold broth dilution method; conditions: Berkout KCCM 11655, 24 h
How it was run: (§1)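 Yeasts were tested by twofold broth dilution in modified Sabouraud dextrose broth with about 1 × 10⁵ cells/mL inoculum. Final compound concentrations ran from […]. Incubation was at 37 °C with the MIC read after 1 day. Fluconazole and 5-fluorocytosine were the standard comparators.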

Aspergillus niger = experiment: Antifungal activity against Aspergillus niger KCTC 1231 after 2 days by two fold broth dilution method; conditions: KCTC 1231, 48 h
How it was run: (§2)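 Twofold broth dilution in modified Sabouraud dextrose broth, inoculum about 1 × 10⁵ cells/mL. Compounds were tested at final concentrations of […]. Plates were incubated at 37 °C and the MIC was read after 2 days. Fluconazole and 5-fluorocytosine served as reference agents.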

Candida tropicalis = experiment: Antifungal activity against Candida tropicalis Berkout KCCM 50662 after 1 day by two fold broth dilution method; conditions: Berkout KCCM 50662, 24 h; how it was run: as §1
Candida albicans = experiment: Antifungal activity against Candida albicans Berkout KCCM 50235 after 1 day by two fold broth dilution method; conditions: Berkout KCCM 50235, 24 h; how it was run: as §1
Aspergillus flavus = experiment: Antifungal activity against Aspergillus flavus KCCM 11899 after 2 days by two fold broth dilution method; conditions: KCCM 11899, 48 h; how it was run: as §2
Cryptococcus neoformans = experiment: Antifungal activity against Cryptococcus neoformans KCCM 50564 after 1 day by two fold broth dilution method; conditions: KCCM 50564, 24 h; how it was run: as §1

SMILES	MIC (Pichia kudriavzevii) [µg/mL]	MIC (Aspergillus niger) [µg/mL]	MIC (Candida tropicalis) [µg/mL]	MIC (Candida albicans) [µg/mL]	MIC (Aspergillus flavus) [µg/mL]	MIC (Cryptococcus neoformans) [µg/mL]
COC(=O)c1c(C)nc(C)c2c1C(=O)C(Cl)=C(Nc1ccc(F)c(F)c1)C2=O	6.3 (≈ 15.5 µM)	1.6 (≈ 3.93 µM)	25 (≈ 61.5 µM)	1.6 (≈ 3.93 µM)	6.3 (≈ 15.5 µM)	12.5 (≈ 30.7 µM)
COC(=O)c1c(C)nc(C)c2c1C(=O)C(Cl)=C(Nc1ccc(F)cc1)C2=O	6.3 (≈ 16.2 µM)	1.6 (≈ 4.12 µM)	1.6 (≈ 4.12 µM)	1.6 (≈ 4.12 µM)	6.3 (≈ 16.2 µM)	6.3 (≈ 16.2 µM)
CC(=O)c1cc(O)ccc1O	100 (≈ 657 µM)	> 100	50 (≈ 329 µM)	50 (≈ 329 µM)	100 (≈ 657 µM)	50 (≈ 329 µM)
Nc1nc(=O)[nH]cc1F [FLUCYTOSINE]	6.3 (≈ 48.8 µM)	6.3 (≈ 48.8 µM)	3.2 (≈ 24.8 µM)	3.2 (≈ 24.8 µM)	6.3 (≈ 48.8 µM)	12.5 (≈ 96.8 µM)
COC(=O)c1c(C)nc(C)c2c1C(=O)C(Cl)=C(Nc1ccc(I)cc1)C2=O	12.5 (≈ 25.2 µM)	1.6 (≈ 3.22 µM)	6.3 (≈ 12.7 µM)	6.3 (≈ 12.7 µM)	25 (≈ 50.3 µM)	3.2 (≈ 6.44 µM)
COC(=O)c1c(C)nc(C)c2c1C(=O)C(Br)=C(Nc1ccc(F)cc1)C2=O	12.5 (≈ 28.9 µM)	6.3 (≈ 14.5 µM)	6.3 (≈ 14.5 µM)	6.3 (≈ 14.5 µM)	12.5 (≈ 28.9 µM)	6.3 (≈ 14.5 µM)
COC(=O)c1c(C)nc(C)c2c1C(=O)C(Cl)=C(Nc1ccc(C#N)cc1)C2=O	12.5 (≈ 31.6 µM)	6.3 (≈ 15.9 µM)	12.5 (≈ 31.6 µM)	1.6 (≈ 4.04 µM)	6.3 (≈ 15.9 µM)	1.6 (≈ 4.04 µM)
COC(=O)c1c(C)nc(C)c2c1C(=O)C=C(Sc1ccc(C)cc1)C2=O	12.5 (≈ 34 µM)	6.3 (≈ 17.1 µM)	6.3 (≈ 17.1 µM)	6.3 (≈ 17.1 µM)	3.2 (≈ 8.71 µM)	1.6 (≈ 4.35 µM)
COC(=O)c1c(C)nc(C)c2c1C(=O)C(Br)=C(Nc1ccc(Br)cc1)C2=O	12.5 (≈ 25.3 µM)	1.6 (≈ 3.24 µM)	1.6 (≈ 3.24 µM)	1.6 (≈ 3.24 µM)	3.2 (≈ 6.48 µM)	12.5 (≈ 25.3 µM)
OC(Cn1cncn1)(Cn1cncn1)c1ccc(F)cc1F [FLUCONAZOLE]	25 (≈ 81.6 µM)	25 (≈ 81.6 µM)	6.3 (≈ 20.6 µM)	50 (≈ 163 µM)	25 (≈ 81.6 µM)	6.3 (≈ 20.6 µM)
COC(=O)c1c(C)nc(C)c2c1C(=O)C(Br)=C(Nc1ccc(OC)cc1)C2=O	1.6 (≈ 3.59 µM)	1.6 (≈ 3.59 µM)	12.5 (≈ 28.1 µM)	0.8 (≈ 1.8 µM)	12.5 (≈ 28.1 µM)	1.6 (≈ 3.59 µM)
COC(=O)c1c(C)nc(C)c2c1C(=O)C(Br)=C(Nc1ccc(Cl)cc1)C2=O	25 (≈ 55.6 µM)	12.5 (≈ 27.8 µM)	6.3 (≈ 14 µM)	25 (≈ 55.6 µM)	12.5 (≈ 27.8 µM)	12.5 (≈ 27.8 µM)
COC(=O)c1c(C)nc(C)c2c1C(=O)C=C(Sc1ccc(C)c(C)c1)C2=O	12.5 (≈ 32.8 µM)	6.3 (≈ 16.5 µM)	12.5 (≈ 32.8 µM)	25 (≈ 65.5 µM)	6.3 (≈ 16.5 µM)	6.3 (≈ 16.5 µM)
COC(=O)c1c(C)nc(C)c2c1C(=O)C=C(Nc1ccc(C)cc1)C2=O	25 (≈ 71.4 µM)	25 (≈ 71.4 µM)	25 (≈ 71.4 µM)	25 (≈ 71.4 µM)	25 (≈ 71.4 µM)	12.5 (≈ 35.7 µM)
COC(=O)c1c(C)nc(C)c2c1C(=O)C(Cl)=C(Nc1ccc(OC)cc1)C2=O	12.5 (≈ 31.2 µM)	3.2 (≈ 7.98 µM)	12.5 (≈ 31.2 µM)	1.6 (≈ 3.99 µM)	6.3 (≈ 15.7 µM)	3.2 (≈ 7.98 µM)
COC(=O)c1c(C)nc(C)c2c1C(=O)C(Cl)=C(Nc1ccc(Cl)cc1)C2=O	12.5 (≈ 30.8 µM)	3.2 (≈ 7.9 µM)	6.3 (≈ 15.5 µM)	1.6 (≈ 3.95 µM)	1.6 (≈ 3.95 µM)	12.5 (≈ 30.8 µM)
COC(=O)c1c(C)nc(C)c2c1C(=O)C=C(Nc1ccc(I)cc1)C2=O	12.5 (≈ 27 µM)	12.5 (≈ 27 µM)	12.5 (≈ 27 µM)	12.5 (≈ 27 µM)	12.5 (≈ 27 µM)	6.3 (≈ 13.6 µM)
COC(=O)c1c(C)nc(C)c2c1C(=O)C=C(Sc1ccc(O)cc1)C2=O	6.3 (≈ 17.1 µM)	6.3 (≈ 17.1 µM)	25 (≈ 67.7 µM)	25 (≈ 67.7 µM)	6.3 (≈ 17.1 µM)	3.2 (≈ 8.66 µM)
COC(=O)c1c(C)nc(C)c2c1C(=O)C=C(Nc1ccc(Br)cc1)C2=O	12.5 (≈ 30.1 µM)	6.3 (≈ 15.2 µM)	12.5 (≈ 30.1 µM)	12.5 (≈ 30.1 µM)	12.5 (≈ 30.1 µM)	12.5 (≈ 30.1 µM)
COC(=O)c1c(C)nc(C)c2c1C(=O)C=CC2=O	50 (≈ 204 µM)	> 100	12.5 (≈ 51 µM)	25 (≈ 102 µM)	50 (≈ 204 µM)	50 (≈ 204 µM)
COC(=O)c1c(C)nc(C)c2c1C(=O)C(Br)=C(Nc1ccc(F)c(F)c1)C2=O	25 (≈ 55.4 µM)	6.3 (≈ 14 µM)	1.6 (≈ 3.55 µM)	6.3 (≈ 14 µM)	12.5 (≈ 27.7 µM)	12.5 (≈ 27.7 µM)
COC(=O)c1c(C)nc(C)c2c1C(=O)C(Cl)=C(Nc1ccc(C)cc1)C2=O	3.2 (≈ 8.32 µM)	1.6 (≈ 4.16 µM)	0.8 (≈ 2.08 µM)	1.6 (≈ 4.16 µM)	25 (≈ 65 µM)	6.3 (≈ 16.4 µM)
COC(=O)c1c(C)nc(C)c2c1C(=O)C(Br)=C(Nc1ccc(C)cc1)C2=O	6.3 (≈ 14.7 µM)	6.3 (≈ 14.7 µM)	1.6 (≈ 3.73 µM)	6.3 (≈ 14.7 µM)	25 (≈ 58.2 µM)	6.3 (≈ 14.7 µM)
COC(=O)c1c(C)nc(C)c2c1C(=O)C(Cl)=C(Nc1ccc(Br)cc1)C2=O	6.3 (≈ 14 µM)	1.6 (≈ 3.56 µM)	12.5 (≈ 27.8 µM)	1.6 (≈ 3.56 µM)	6.3 (≈ 14 µM)	3.2 (≈ 7.12 µM)

Reference: ChEMBL document CHEMBL2346510, “Synthesis and antifungal evaluation of 7-arylamino-5,8-dioxo-5,8-dihydroisoquinoline-4-carboxylates” (2013)
